Data on 13 compounds can be found in ChEMBL document CHEMBL4382219, “Synthesis and Biological Evaluation of Cajaninstilbene Acid and Amorfrutins A and B as Inhibitors of the Pseudomonas aeruginosa Quorum Sensing System” (J Nat Prod, 2018).

For data set [1], the system named is Pseudomonas aeruginosa. The data set can be described thus: Anti-biofilm activity against Pseudomonas aeruginosa PAO1 at 50 uM after 24 hrs by crystal violet staining based assay relative to control. It is filed as functional. A digest of the protocol:
(§1)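 PAO1 grown overnight in LB, then diluted in ABTGC medium (B-medium with 0.1% MgCl₂, 0.1% CaCl₂, 0.1% FeCl₃, plus 10% A10, 0.2% glucose, 0.2% casamino acids) and mixed with compound. Static 24 h at 37 °C. Wells PBS-washed, MeOH-fixed 20 min, stained 20 min with 0.1% w/v crystal violet, then dissolved in 33% AcOH.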

Data set [2] concerns the target T1, Anthranilate--CoA ligase (Pseudomonas aeruginosa (strain ATCC 15692 / DSM 22644 / CIP 104116 /JCM 14847 / LMG 12228 / 1C / PRS 101 / PAO1)) (UniProt Q9I4X3).
T1 sequence (whole entry): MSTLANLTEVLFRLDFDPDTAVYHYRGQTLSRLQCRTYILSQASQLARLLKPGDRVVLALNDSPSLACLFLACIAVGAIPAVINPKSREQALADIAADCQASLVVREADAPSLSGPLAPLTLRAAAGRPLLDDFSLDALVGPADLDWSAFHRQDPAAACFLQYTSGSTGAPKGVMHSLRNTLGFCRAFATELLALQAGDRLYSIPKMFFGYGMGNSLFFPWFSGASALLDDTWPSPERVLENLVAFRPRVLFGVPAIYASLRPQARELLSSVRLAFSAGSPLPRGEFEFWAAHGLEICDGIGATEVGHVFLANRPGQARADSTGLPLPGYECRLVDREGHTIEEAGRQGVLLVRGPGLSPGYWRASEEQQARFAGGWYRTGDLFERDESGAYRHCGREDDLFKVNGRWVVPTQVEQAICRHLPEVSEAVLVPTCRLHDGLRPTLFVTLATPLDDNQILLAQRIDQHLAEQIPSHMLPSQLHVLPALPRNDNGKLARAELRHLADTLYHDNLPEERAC
As to the kind of experiment: Inhibition of pqsA quorum sensing system in Pseudomonas aeruginosa PAO1 harboring mini-ctx-pqsA-lacZ at 50 uM in presence of PQS by beta-galactosidase reporter gene assay. A digest of the protocol:
(§2)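 Competition: overnight lasB-lacZ or pqsA-lacZ reporter cultures diluted in ABTGC medium to OD600 0.01. Compound at 50 μM added with ODdHL (lasB) or PQS (pqsA) at final 50, 20, 10 or 0 μM. β-galactosidase measured when OD600 reached 1.0. DMSO control; triplicate.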
A general note: A reporter such as luciferase makes a cellular process visible.

Data set [3] has as its target T1, Anthranilate--CoA ligase (Pseudomonas aeruginosa (strain ATCC 15692 / DSM 22644 / CIP 104116 /JCM 14847 / LMG 12228 / 1C / PRS 101 / PAO1)). As to the kind of experiment: Inhibition of pqsA quorum sensing system in Pseudomonas aeruginosa PAO1 assessed as reduction in pyocyanin release at 10 uM after 20 hrs relative to control. A digest of the protocol:
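Pyocyanin: overnight PAO1 diluted in LB to OD600 0.01; 20 mL cultures shaken at 37 °C for 20 h. Centrifuged at 1500g for 10 min; supernatant absorbance read at 695 nm. PAO1ΔlasIΔrhlI served as blank; DMSO as control.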

The test system of data set [4] is Pseudomonas aeruginosa. The data set can be described thus: Anti-biofilm activity against Pseudomonas aeruginosa PAO1 after 24 hrs by crystal violet staining based assay. It is filed as functional, organism-based. The procedure, abridged:
as §1

The target of data set [5] is 3-(3-hydroxydecanoyloxy)decanoate synthase (Pseudomonas aeruginosa (strain ATCC 15692 / PAO1 / 1C / PRS 101 / LMG12228)) (UniProt Q51559). As to the kind of experiment: Inhibition of RhlA quorum sensing system in Pseudomonas aeruginosa PAO1 harboring mini-ctx-RhlA-lacZ at 2.5 to 20 uM after 6 hrs by beta-galactosidase reporter gene assay.
Data set [6] deals with T1, Anthranilate--CoA ligase (Pseudomonas aeruginosa (strain ATCC 15692 / DSM 22644 / CIP 104116 /JCM 14847 / LMG 12228 / 1C / PRS 101 / PAO1)). The data set can be described thus: Inhibition of pqsA quorum sensing system in Pseudomonas aeruginosa PAO1 harboring mini-ctx-pqsA-lacZ after 24 hrs by beta-galactosidase reporter gene assay.
In data set [7] the target is 3-(3-hydroxydecanoyloxy)decanoate synthase (Pseudomonas aeruginosa (strain ATCC 15692 / PAO1 / 1C / PRS 101 / LMG12228)) (UniProt Q51559). The data set can be described thus: Inhibition of RhlA quorum sensing system in Pseudomonas aeruginosa PAO1 harboring mini-ctx-RhlA-lacZ at 50 uM after 6 hrs by beta-galactosidase reporter gene assay.
For data set [8], the system named is Pseudomonas aeruginosa. The data set can be described thus: Toxicity in Pseudomonas aeruginosa PAO1 assessed as growth inhibition at 1 to 50 uM after 2 to 16 hrs. It is filed as organism-based. Conditions: in vivo.
For data set [9], the system named is Pseudomonas aeruginosa. The data set can be described thus: Anti-biofilm activity against Pseudomonas aeruginosa PAO1 at 1 to 50 uM after 24 hrs by crystal violet staining based assay relative to control. It is filed as functional. A digest of the protocol: as §1
Data set [10] concerns the target Elastase (Pseudomonas aeruginosa (strain ATCC 15692 / PAO1 / 1C / PRS 101 / LMG12228)) (UniProt P14756). The data set can be described thus: Inhibition of lasB quorum sensing system in Pseudomonas aeruginosa PAO1 harboring mini-ctx-lasB-lacZ after 6 hrs by beta-galactosidase reporter gene assay.
The target is the same in data set [11]. As to the kind of experiment: Inhibition of lasB quorum sensing system in Pseudomonas aeruginosa PAO1 assessed as reduction in elastase release at 10 uM after 24 hrs relative to control. The procedure, abridged: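 Elastase: overnight wild-type PAO1 diluted in ABTGC medium to OD600 0.01 and grown 24 h at 37 °C with shaking at 200 rpm. Supernatant elastase measured by a fluorogenic elastase kit. PAO1ΔlasIΔrhlI served as blank; DMSO as control.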

The target is the same in data set [12]. The data set can be described thus: Inhibition of lasB quorum sensing system in Pseudomonas aeruginosa PAO1 harboring mini-ctx-lasB-lacZ at 50 uM in presence of ODdHL by beta-galactosidase reporter gene assay. A digest of the protocol:
as §2

In data set [13] the target is 3-(3-hydroxydecanoyloxy)decanoate synthase (Pseudomonas aeruginosa (strain ATCC 15692 / PAO1 / 1C / PRS 101 / LMG12228)) (UniProt Q51559). The data set can be described thus: Inhibition of RhlA quorum sensing system in Pseudomonas aeruginosa PAO1 assessed as reduction in rhamnolipid production at 10 to 50 uM after 20 hrs. A digest of the protocol:
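Rhamnolipid by orcinol method: overnight PAO1 diluted in phosphate minimal medium with 0.6% glycerol, 5 mL cultures shaken at 37 °C for 20 h with compound at various concentrations; DMSO control. Cultures centrifuged 12000g, 4 °C, 5 min; orcinol reaction at 80 °C for 30 min. A421 divided by final OD600.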

The test system of data set [14] is Pseudomonas aeruginosa. As to the kind of experiment: Toxicity in Pseudomonas aeruginosa PAO1 harboring mini-ctx-lacZ assessed as effect on beta-galactosidase activity at 2.5 to 50 uM beta-galactosidase reporter gene assay. It is filed as organism-based. Conditions: in vivo.

Calls of active or inactive are those of the source. No cut-off for these calls is given here.

Elastase (Pseudomonas aeruginosa (strain ATCC 15692 / PAO1 / 1C / PRS 101 / LMG12228)), sequence (P14756 198-498 limits assumed): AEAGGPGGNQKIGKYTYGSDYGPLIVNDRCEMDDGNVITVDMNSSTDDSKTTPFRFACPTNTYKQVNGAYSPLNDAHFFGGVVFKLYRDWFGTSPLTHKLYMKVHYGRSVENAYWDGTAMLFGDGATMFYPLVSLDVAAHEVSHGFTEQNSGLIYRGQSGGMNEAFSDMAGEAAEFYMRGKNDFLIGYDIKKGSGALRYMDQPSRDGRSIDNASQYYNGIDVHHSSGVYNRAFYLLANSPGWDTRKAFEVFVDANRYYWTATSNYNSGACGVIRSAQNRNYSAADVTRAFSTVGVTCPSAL

For `COc1cc(/C=C/c2ccccc2)c(C(=O)O)c(OC(C)=O)c1CC=C(C)C`, the Activity in data set [1] is reported as -24.4%.
For `COc1cc(CCc2ccccc2)c(C(=O)O)c(OC(C)=O)c1C/C=C(\C)CCC=C(C)C`, in data set [1], the Activity is reported as -32.9%.
Take `COc1cc(CCc2ccccc2)c(C=O)c(O)c1CC=C(C)C`: in data set [1], the Activity came out at 26.9%.
Still for that read-out and setting: next, `COc1cc(/C=C/c2ccccc2)c(C=O)c(OCC=C(C)C)c1`: -14.3%.
Turning to `COc1cc(CCc2ccccc2)c(C(=O)O)c(O)c1C/C=C(\C)CCC=C(C)C`, the inhibition entry in data set [2], in data set [5], in [12] and in [13] was “inactive” in each case. In addition, the inhibition (in general, the change of the read-out against control, counted positive when it falls) was 50% in [3], “Dose-dependent effect” in data set [6], “Dose-dependent effect” in data set [10] and 50% in [11]. Moreover, the Activity entry in data set [4] was “Dose-dependent effect”; in data set [9], 20 - 50%; in [1] it was 50.3%; in [14], “Non-Toxic”. The inhibition result in data set [7] was “Active”. Besides, the “growth inhibition (GI)” value in data set [8] is given as “Non-Toxic”.
Take `COc1cc(/C=C/c2ccccc2)c(C=O)c(O)c1CC=C(C)C`: in [1], the Activity is on record as 42.4%.
As to `COc1cc(CCc2ccccc2)c(C=O)c(OC(C)=O)c1C/C=C(\C)CCC=C(C)C`, the Activity in [1] is on record as 24.7%.
Same read-out and setting: next, `COc1cc(CCc2ccccc2)c(C=O)c(O)c1C/C=C(\C)CCC=C(C)C`: 53.1%; `COc1cc(/C=C/c2ccccc2)c(C(=O)O)c(O)c1CC=C(C)C`: -41%; `COc1cc(CCc2ccccc2)c(C(=O)O)c(OC(C)=O)c1CC=C(C)C`: 36.9%.
Consider `COc1cc(CCc2ccccc2)c(C(=O)O)c(O)c1CC=C(C)C` [AMORFRUTIN A], for which the Activity in data set [1] was -31.3%.
For the compound `COc1cc(CCc2ccccc2)c(C=O)c(OC(C)=O)c1CC=C(C)C`, in data set [1], the Activity is -32.1%.
Turning to `COc1cc(/C=C/c2ccccc2)c(C=O)c(OC(C)=O)c1CC=C(C)C`, the Activity in data set [1] is listed as -12.5%.
